Reference: ChEMBL document CHEMBL4138242, “Synthesis and antibacterial evaluation of novel cationic chalcone derivatives possessing broad spectrum antibacterial activity” (Eur J Med Chem, 2018)
Activity calls are given as the source filed them.

Key:
Staphylococcus aureus [1] = assay: Bactericidal activity against Staphylococcus aureus ATCC 29213 preincubated with 50% sheep plasma at 512 ug/ml for 3 to 6 hrs followed by compound serial dilution and subsequent bacterial inoculation measured after 20 to 24 hrs; format: functional; details: read-out: MBC99.9
How it was run: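 Compound at 512 µg/mL in 50% water/50% sheep plasma, preincubated at 37 °C for 0, 3 or 6 h. Then serially diluted (256-4 µg/mL) and combined 50:150 µL with S. aureus at 10⁵ CFU/mL, 37 °C for 20-24 h. MBC determined by plating; three parallel samples.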

Staphylococcus aureus [2] = assay: Antibacterial activity against Staphylococcus aureus ATCC 29213 after 16 to 20 hrs by broth microdilution method; format: functional
How it was run: (§1)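 Broth microdilution per CLSI. Bacteria grown 4-6 h (about 10⁸ CFU/mL), then diluted to about 10⁶ CFU/mL. Medium: Mueller-Hinton broth, except Luria-Bertani broth for E. coli. Compounds in sterile water, twofold series 256-0.5 µg/mL, mixed 1:1 with inoculum, 37 °C for 16-20 h. MIC is the lowest concentration without visible growth. Duplicate wells; experiment repeated at least twice.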

Enterococcus faecalis = assay: Antibacterial activity against Enterococcus faecalis ATCC 29212 after 16 to 20 hrs by broth microdilution method; format: functional; how it was run: as §1
Salmonella enterica = assay: Antibacterial activity against Salmonella enterica ATCC 13076 after 16 to 20 hrs by broth microdilution method; format: functional; how it was run: as §1
Staphylococcus aureus [3] = assay: Antibacterial activity against methicillin-resistant Staphylococcus aureus clinical isolate 1-may after 16 to 20 hrs by broth microdilution method; format: functional
How it was run: (§2)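 CLSI broth microdilution in Mueller-Hinton broth. A 4-6 h culture was diluted to about 10⁶ CFU/mL and mixed 1:1 with compound dilutions prepared at 256 to 0.5 µg/mL from aqueous stocks. Plates were incubated at 37 °C for 16-20 h and read visually for MIC. Each concentration was run in duplicate, and the experiment was repeated at least twice. Vancomycin and meropenem were comparators.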

Staphylococcus aureus [4] = assay: Antibacterial activity against methicillin-resistant Staphylococcus aureus clinical isolate 0906202 after 16 to 20 hrs by broth microdilution method; format: functional; how it was run: as §2
Staphylococcus aureus [5] = assay: Antibacterial activity against methicillin-resistant Staphylococcus aureus clinical isolate 1208143 after 16 to 20 hrs by broth microdilution method; format: functional; how it was run: as §2
Klebsiella pneumoniae [6] = assay: Antibacterial activity against drug-resistant carbapenemase producing Klebsiella pneumoniae clinical isolate KP-13-54 after 16 to 20 hrs by broth microdilution method; format: functional; how it was run: as §2
Klebsiella pneumoniae [7] = assay: Antibacterial activity against drug-resistant carbapenemase producing Klebsiella pneumoniae clinical isolate KP-14-5 after 16 to 20 hrs by broth microdilution method; format: functional; how it was run: as §2
Klebsiella pneumoniae [8] = assay: Antibacterial activity against drug-resistant carbapenemase producing Klebsiella pneumoniae clinical isolate KP-14-45 after 16 to 20 hrs by broth microdilution method; format: functional; how it was run: as §2
Escherichia coli [9] = assay: Antibacterial activity against drug-resistant NDM1 producing Escherichia coli clinical isolate Ecl-13-62 after 16 to 20 hrs by broth microdilution method; format: functional; how it was run: as §2
Escherichia coli [10] = assay: Antibacterial activity against drug-resistant NDM1 producing Escherichia coli clinical isolate Ecl-14-59 after 16 to 20 hrs by broth microdilution method; format: functional; how it was run: as §2
Escherichia coli [11] = assay: Antibacterial activity against drug-resistant NDM1 producing Escherichia coli clinical isolate 1460 after 16 to 20 hrs by broth microdilution method; format: functional; how it was run: as §2
Escherichia coli [12] = assay: Antibacterial activity against drug-resistant NDM1 producing Escherichia coli clinical isolate CF-15-61 after 16 to 20 hrs by broth microdilution method; format: functional; how it was run: as §2
Staphylococcus aureus [13] = assay: Disruption of 24 hrs cultured Staphylococcus aureus ATCC 29213 biofilm assessed as cell viability in biofilm at 2 ug/ml after 24 hrs by crystal violet staining-based assay (reference value: 15.96 log10CFU/ml); format: functional
Staphylococcus aureus [14] = assay: Disruption of 24 hrs cultured Staphylococcus aureus ATCC 29213 biofilm assessed as cell viability in biofilm at 32 ug/ml after 24 hrs by crystal violet staining-based assay (reference value: 15.96 log10CFU/ml); format: functional
Staphylococcus aureus [15] = assay: Disruption of 24 hrs cultured Staphylococcus aureus ATCC 29213 biofilm assessed as cell viability in biofilm at 64 ug/ml after 24 hrs by crystal violet staining-based assay (reference value: 15.96 log10CFU/ml); format: functional
Staphylococcus aureus [16] = assay: Disruption of 24 hrs cultured Staphylococcus aureus ATCC 29213 biofilm assessed as cell viability in biofilm at 128 ug/ml after 24 hrs by crystal violet staining-based assay (reference value: 15.96 log10CFU/ml); format: functional
Staphylococcus aureus [17] = assay: Disruption of 24 hrs cultured Staphylococcus aureus ATCC 29213 biofilm assessed as decrease in cell viability in biofilm after 24 hrs by crystal violet staining-based assay; format: functional, organism-based
Staphylococcus aureus [18] = assay: Antibacterial activity against Staphylococcus aureus ATCC 29213 at sub MIC after 20 passages; format: functional, organism-based
How it was run: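 The MIC was first measured by broth microdilution. Cells grown at MIC/2 were then carried into a fresh MIC assay after each 24 h, repeated over 20 serial passages. Norfloxacin (S. aureus) and colistin (E. coli) served as control antibiotics. Resistance was defined as a >4-fold rise over the original MIC.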

Staphylococcus aureus [19] = assay: Ratio of MBC99.9 for methicillin-resistant Staphylococcus aureus in presence of 50% sheep serum to MBC99.9 for methicillin-resistant Staphylococcus aureus ATCC 29213 in presence of 50% sheep plasma; format: functional
How it was run: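 MRSA at 10⁵ CFU/mL in 50% MHB plus 50% sheep serum, plasma or defibrinated blood; serum and plasma were obtained by centrifugation at 3,500 rpm for 10 min. Aqueous dilutions prepared at 512-4 µg/mL were added 1:3 to the suspension and incubated for 20-24 h at 37 °C. Well contents (20 µL) were plated on MHA for 20-24 h, and MBC was the concentration giving no colonies.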

Staphylococcus aureus [20] = assay: Induction of cytoplasmic membrane depolarization in Staphylococcus aureus ATCC 29213 at 10 to 20 ug/ml measured every 2 mins for 12 mins by DiSC35 dye-based fluorescence assay; format: functional, organism-based
How it was run: (§3)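 Mid-log cells (~10⁸ CFU/mL) were suspended in PBS (S. aureus) or HEPES/glucose/KCl with EDTA (E. coli). They were preloaded with DiSC3(5) for 30 min (S. aureus) or 40 min (E. coli), and baseline fluorescence was read for 8 min. Compound was added to 20 µg/mL final, and fluorescence (ex 622/em 670 nm) was read every 2 min for 12 min. Water served as control.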

Escherichia coli [21] = assay: Induction of cytoplasmic membrane depolarization in Escherichia coli ATCC 25922 at 10 to 20 ug/ml measured every 2 mins for 12 mins by DiSC35 dye-based fluorescence assay; format: functional, organism-based; how it was run: as §3
Staphylococcus aureus [22] = assay: Induction of inner membrane permeabilization in Staphylococcus aureus ATCC 29213 at 10 to 20 ug/ml measured every 2 mins for 12 mins by propidium iodide staining-based fluorescence assay; format: functional, organism-based
How it was run: (§4)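 Mid-log cells (~10⁸ CFU/mL) were suspended in PBS (S. aureus) or HEPES/glucose/KCl (E. coli). They were preincubated with propidium iodide for 30 min (S. aureus) or 40 min (E. coli), and baseline fluorescence was read for 8 min. Compound was added to 20 µg/mL final, and fluorescence (ex 535/em 617 nm) was read every 2 min for 12 min.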

Escherichia coli [23] = assay: Induction of inner membrane permeabilization in Escherichia coli ATCC 25922 at 10 to 20 ug/ml measured every 2 mins for 12 mins by propidium iodide staining-based fluorescence assay; format: functional, organism-based; how it was run: as §4

CCCCCCCC[N+](C)(C)CC(=O)Nc1ccc(C(=O)/C=C/c2ccccc2F)cc1.[Cl-]
MBC (Staphylococcus aureus [1]): 16 µg/mL
MIC (Staphylococcus aureus [2]): 0.5 µg/mL
MIC (Enterococcus faecalis): 1 µg/mL
MIC (Salmonella enterica): 4 µg/mL
MIC (Staphylococcus aureus [3]): 1 µg/mL
MIC (Staphylococcus aureus [4]): 4 µg/mL
MIC (Staphylococcus aureus [5]): 1 µg/mL
MIC (Klebsiella pneumoniae [6]): 4 µg/mL
MIC (Klebsiella pneumoniae [7]): 4 µg/mL
MIC (Klebsiella pneumoniae [8]): 8 µg/mL
MIC (Escherichia coli [9]): 4 µg/mL
MIC (Escherichia coli [10]): 16 µg/mL
MIC (Escherichia coli [11]): 4 µg/mL
MIC (Escherichia coli [12]): 4 µg/mL
Activity (Staphylococcus aureus [13]): 13.93 log10CFU/ml
Activity (Staphylococcus aureus [14]): 9.59 log10CFU/ml
Activity (Staphylococcus aureus [15]): 9.41 log10CFU/ml
Activity (Staphylococcus aureus [16]): 8.95 log10CFU/ml
Activity (Staphylococcus aureus [17]): Dose-dependent effect
Activity (Staphylococcus aureus [18]): Active
Ratio (Staphylococcus aureus [19]): 2
Activity (Staphylococcus aureus [20]): Active
Activity (Escherichia coli [21]): Active
Activity (Staphylococcus aureus [22]): Active
Activity (Escherichia coli [23]): Active
